In ChEMBL document CHEMBL5108076, “Target-Focused Library Design by Pocket-Applied Computer Vision and Fragment Deep Generative Linking” (J Med Chem, 2022):

biological target: CDK8/Cyclin C (Homo sapiens, UniProt P49336); test: Inhibition of Alexa fluor 647 labeled kinase tracer binding to human CDK8/cyclin C incubated for 1 hr by FRET based LanthaScreen Eu-Kinase binding assay; type: protein-complex assay
Sequence (P49336 whole entry): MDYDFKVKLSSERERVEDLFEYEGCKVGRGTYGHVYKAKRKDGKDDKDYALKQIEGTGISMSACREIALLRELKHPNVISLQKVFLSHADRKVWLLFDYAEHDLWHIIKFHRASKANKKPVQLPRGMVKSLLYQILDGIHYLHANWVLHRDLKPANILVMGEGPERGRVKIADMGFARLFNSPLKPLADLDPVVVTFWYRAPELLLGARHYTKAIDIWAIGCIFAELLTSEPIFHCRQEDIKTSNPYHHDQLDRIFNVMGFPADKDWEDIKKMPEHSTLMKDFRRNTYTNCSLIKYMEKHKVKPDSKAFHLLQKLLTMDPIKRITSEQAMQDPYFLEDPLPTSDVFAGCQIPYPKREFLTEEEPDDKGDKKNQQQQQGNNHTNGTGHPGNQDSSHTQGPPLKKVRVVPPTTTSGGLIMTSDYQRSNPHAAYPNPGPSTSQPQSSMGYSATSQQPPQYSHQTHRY
Sequence (P24863 whole entry, further chain): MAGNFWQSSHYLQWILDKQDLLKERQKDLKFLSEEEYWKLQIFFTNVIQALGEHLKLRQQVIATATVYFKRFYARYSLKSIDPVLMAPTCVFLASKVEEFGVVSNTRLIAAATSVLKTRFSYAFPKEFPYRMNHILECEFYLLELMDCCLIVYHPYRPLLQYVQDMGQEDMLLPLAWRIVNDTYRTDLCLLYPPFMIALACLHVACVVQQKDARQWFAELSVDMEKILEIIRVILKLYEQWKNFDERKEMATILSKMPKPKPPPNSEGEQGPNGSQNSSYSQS

Structure (SMILES) | IC50 [µM]
CCOc1ccc(C(=O)Oc2cncc(-c3cnn(-c4ccccc4)c3)c2)cc1 | > 25
CCOc1ccc(C(=O)Oc2cnccc2NC(=O)Nc2ccccc2)cc1 | 0.355
CCOc1ccc(C(=O)Oc2cncc(C3CCN(c4ccccc4)CC3)c2)cc1 | > 25
CCOc1ccc(C(=O)Oc2cnccc2-c2cnn(-c3ccccc3)c2)cc1 | 0.0064
CCOc1ccc(C(=O)Oc2cncc(NC(=O)Nc3ccccc3)c2)cc1 | > 25
CCOc1ccc(C(=O)Oc2cnccc2C2CCN(c3ccccc3)CC2)cc1 | 0.144
CCOc1ccc(C(=O)Oc2cccnc2)cc1 | 0.377

biological target: CDK8/Cyclin C (Homo sapiens) (UniProt P49336+P24863); test: Inhibition of Alexa fluor 647 labeled kinase tracer binding to human CDK8/cyclin C at 10 uM incubated for 1 hr by FRET based LanthaScreen Eu-Kinase binding assay relative to control; type: protein-complex assay
Procedure, shortened: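 Tagged CDK8/CyclinC (5 nM final) with biotin anti-His antibody and Eu-streptavidin; competitor at 10 μM; Alexa Fluor 647 tracer 236 (Kd 8 nM) at 10 nM final. Buffer: HEPES 50 mM pH 7.5, MgCl2 10 mM, EGTA 1 mM, Brij-35 0.01%. Incubated 1 h at room temperature. TR-FRET read with excitation at 337 nm and emission at 665/620 nm. Mean ± SEM of two independent experiments.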

Structure (SMILES) | inhibition [%]
c1ccc(COc2ccc(OCc3ccccn3)cc2)nc1 | > 50
COc1ccc(OC(=O)c2cccnc2)cc1 | > 50
O=C(Nc1ccncc1)c1ccncc1 | > 50
CCOc1ccc(C(=O)Oc2cccnc2)cc1 | > 50
Cc1ccc(SC(C)C(=O)NCc2cccnc2)cc1 (stereo not drawn) | > 50
COc1ccc(C(O)Cc2cccnc2)cc1 (stereo not drawn) | > 50
